pKi: −log10 of the molar value. Activity calls are given as the source filed them. No cut-off for these calls is given here.
Tests used:
[1] = molecular target: T1, B2 bradykinin receptor (Cavia porcellus) (UniProt O70526); assay: Inhibition of BK-induced bronchoconstriction in Dunkin Hartley guinea pig at 100 nmol/kg, it; format: functional; set-up: scale not given: the % may be the effect or the level left
T1 sequence (whole entry): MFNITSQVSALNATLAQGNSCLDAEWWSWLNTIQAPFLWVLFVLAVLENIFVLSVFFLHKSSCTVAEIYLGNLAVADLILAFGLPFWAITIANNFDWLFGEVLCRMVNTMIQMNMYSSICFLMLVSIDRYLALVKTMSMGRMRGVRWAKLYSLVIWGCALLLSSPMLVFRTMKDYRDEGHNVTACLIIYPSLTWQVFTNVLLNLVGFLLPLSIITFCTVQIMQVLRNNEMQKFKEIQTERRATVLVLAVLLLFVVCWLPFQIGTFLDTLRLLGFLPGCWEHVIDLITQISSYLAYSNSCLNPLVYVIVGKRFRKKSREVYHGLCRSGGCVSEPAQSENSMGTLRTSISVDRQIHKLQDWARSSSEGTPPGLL
Summary of the method: (§1)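 Compound was given intratracheally to anaesthetized guinea pigs. Five min later, BK (10 nmol/kg iv) challenge was given and repeated every 30 min for 210 min. Pulmonary insufflation pressure was monitored. Result is Σ%: residual BK response as % of basal, normalized to control at 5–210 min time points, expressed as % of theoretical maximum.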

[2] = molecular target: T1, B2 bradykinin receptor (Cavia porcellus); assay: Effect on BK-induced hypotension in Dunkin Hartley guinea pig at 100 nmol/kg, it; format: functional
Summary of the method: as §1, with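 “Blood” for “Pulmonary insufflation”, “each observation” for “5–210 min”, “(5–210 min),” for “points,”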

[3] = molecular target: T1, B2 bradykinin receptor (Cavia porcellus); assay: Inhibition of BK-induced bronchoconstriction in Dunkin Hartley guinea pig at 30 nmol/kg, it; format: functional; set-up: scale not given: the % may be the effect or the level left; summary of the method: as §1
[4] = molecular target: T1, B2 bradykinin receptor (Cavia porcellus); assay: Inhibition of BK-induced bronchoconstriction in Dunkin Hartley guinea pig at 10 nmol/kg, it; format: functional; set-up: scale not given: the % may be the effect or the level left; summary of the method: as §1
[5] = molecular target: T2, B1 bradykinin receptor (Homo sapiens, UniProt P46663); assay: Binding affinity to human bradykinin B1 receptor
T2 sequence (P46663 whole entry): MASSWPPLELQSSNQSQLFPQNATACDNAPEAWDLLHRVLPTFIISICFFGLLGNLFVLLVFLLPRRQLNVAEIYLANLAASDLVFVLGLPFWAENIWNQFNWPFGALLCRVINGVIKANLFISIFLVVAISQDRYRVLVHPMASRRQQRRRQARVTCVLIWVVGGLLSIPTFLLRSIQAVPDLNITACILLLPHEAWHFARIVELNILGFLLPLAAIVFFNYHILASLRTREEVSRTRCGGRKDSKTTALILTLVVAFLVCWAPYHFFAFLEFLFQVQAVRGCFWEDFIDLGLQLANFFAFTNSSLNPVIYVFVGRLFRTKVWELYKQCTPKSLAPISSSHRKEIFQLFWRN

[6] = molecular target: Muscarinic acetylcholine receptor (Homo sapiens) (UniProt P20309+P08173+P11229+P08172+P08912); assay: Activity at muscarinic receptor at 1 uM; format: protein assay
[7] = species: Homo sapiens; assay: Activity at nicotinic receptor at 1 uM
[8] = molecular target: T3, B2 bradykinin receptor (Homo sapiens, UniProt P30411); assay: Displacement of [3H]BK from human bradykinin B2 receptor transfected in CHO cells; format: cell-based
T3 sequence (P30411 whole entry): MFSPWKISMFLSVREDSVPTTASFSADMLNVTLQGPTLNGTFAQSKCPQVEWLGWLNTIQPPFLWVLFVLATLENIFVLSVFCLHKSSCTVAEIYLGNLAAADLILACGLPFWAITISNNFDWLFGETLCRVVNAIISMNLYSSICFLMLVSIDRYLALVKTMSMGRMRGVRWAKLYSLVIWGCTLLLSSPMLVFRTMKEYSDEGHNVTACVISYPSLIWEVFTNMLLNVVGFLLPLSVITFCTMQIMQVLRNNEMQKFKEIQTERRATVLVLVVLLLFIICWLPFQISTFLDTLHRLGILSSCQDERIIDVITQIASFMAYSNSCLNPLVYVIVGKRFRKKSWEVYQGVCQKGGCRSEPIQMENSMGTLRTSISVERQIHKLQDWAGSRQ
Summary of the method: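 pKi from inhibition of specific [3H]-BK binding to membrane preparations of CHO cells stably transfected with the human B2 receptor.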

[9] = molecular target: T3, B2 bradykinin receptor; assay: Antagonist potency at human bradykinin B2 receptor assessed as effect on inositol monophosphate accumulation in CHOdhfr- cells; format: functional, cell-based; settings: read-out: pA2 (converted)
Summary of the method: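 pA2 derived from antagonism of bradykinin-stimulated inositol monophosphate accumulation in CHOdhfr- cells stably transfected with the human B2 receptor.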

[10] = molecular target: T4, B2 bradykinin receptor (Cavia porcellus, UniProt O70526); assay: Antagonist potency on BK-induced contraction of guinea pig ileum longitudinal smooth muscle; format: functional, tissue-based; settings: read-out: pA2 (converted)
T4 sequence (O70526 whole entry): T1 sequence (whole entry)

[11] = molecular target: T1, B2 bradykinin receptor (Cavia porcellus); assay: Inhibition of BK-induced bronchoconstriction in Dunkin Hartley guinea pig at 300 nmol/kg, it; format: functional; set-up: scale not given: the % may be the effect or the level left; summary of the method: as §1
[12] = molecular target: T1, B2 bradykinin receptor (Cavia porcellus); assay: Effect on BK-induced hypotension in Dunkin Hartley guinea pig at 300 nmol/kg, it; format: functional
Summary of the method: as §1, with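 “Blood” for “Pulmonary insufflation”, “each observation” for “5–210 min”, “(5–210 min),” for “points,”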

| Activity [1] [%] | Activity [2] [%] | Activity [3] [%] | Activity [4] [%] | pKi [5] | Activity [6] | Activity [7] | pKi [8] | Kb [9] [nM] | Kb [10] [nM] | Activity [11] [%] | Activity [12] [%] | SMILES |
| --- | --- | --- | --- | --- | --- | --- | --- | --- | --- | --- | --- | --- |
| 13 | 60 | 39 | 63 | < 5.00 | inactive | inactive | – | – | – | – | – | Cc1cc(C)c2cccc(OCc3c(Cl)ccc(S(=O)(=O)NC4(C(=O)N5CCN(C(=O)[C@@H](N)CCC[N+](C)(C)C)CC5)CCOCC4)c3Cl)c2n1 [FASITIBANT] |
| – | – | – | 73 | < 5.00 | – | – | 9.40 | 0.398 | 0.316 | 96 | 100 | Cc1cc(C)c2cccc(OCc3c(Cl)ccc(S(=O)(=O)N4CCC[C@@H]4C(=O)NCCCNC(=O)c4ccc(C(=N)N)cc4)c3Cl)c2n1 |
| – | – | – | – | < 5.00 | – | – | 9.00 | 0.251 | 0.1 | 36 | 75 | Cc1cc(C)c2cccc(OCc3c(Cl)ccc(S(=O)(=O)NC4(C(=O)N5CCN(C(=O)[C@@H](N)CCCCNC(=N)N)CC5)CCCC4)c3Cl)c2n1 |
| – | – | – | – | < 5.00 | – | – | 9.20 | 1.58 | 0.0398 | 21 | 51 | Cc1cc(C)c2cccc(OCc3c(Cl)ccc(S(=O)(=O)NC4(C(=O)N5CCN(C(=O)C[C@@H](N)CCCN(C)C)CC5)CCCC4)c3Cl)c2n1 |

Source: ChEMBL document CHEMBL1141405, “Design and synthesis of novel sulfonamide-containing bradykinin hB2 receptor antagonists. 2. Synthesis and structure-activity relationships of alpha,alpha-cycloalkylglycine sulfonamides” (J Med Chem, 2007)
